Screening results as filed in PubChem BioAssay.
bIAP activator = increases bovine intestinal alkaline phosphatase activity | purified bovine IAP, CDP-star luminescence, 30 min; hits give high values; fold of DMSO-control signal, blank-subtracted | activation factor at 20 µM | 200,000 tested, 0.17% active | AID 1016;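 active = activation factor of 2 or more at 20 µM, a signal rise over negative controls twice the positive control's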
mIAP block = mouse IAP inhibition; purified mouse IAP, CDP-Star luminescence, 30 min; AID 2806; 330,000 tested, 0.2% active; inhibition, % at 10 µM;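 active = inhibition of at least 40% at 10 µM in the primary screen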
hIAP inh = blocks human intestinal alkaline phosphatase | 330,000 tested, 0.12% active | AID 2544 | purified IAP, CDP-Star luminescence, 30 min | inhibition, % at 10 µM;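 active = inhibition reaching a set limit with compound at 10 µM in the primary screen, cut at about 35% in these data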
Target sequence (P09923 whole entry, looked up): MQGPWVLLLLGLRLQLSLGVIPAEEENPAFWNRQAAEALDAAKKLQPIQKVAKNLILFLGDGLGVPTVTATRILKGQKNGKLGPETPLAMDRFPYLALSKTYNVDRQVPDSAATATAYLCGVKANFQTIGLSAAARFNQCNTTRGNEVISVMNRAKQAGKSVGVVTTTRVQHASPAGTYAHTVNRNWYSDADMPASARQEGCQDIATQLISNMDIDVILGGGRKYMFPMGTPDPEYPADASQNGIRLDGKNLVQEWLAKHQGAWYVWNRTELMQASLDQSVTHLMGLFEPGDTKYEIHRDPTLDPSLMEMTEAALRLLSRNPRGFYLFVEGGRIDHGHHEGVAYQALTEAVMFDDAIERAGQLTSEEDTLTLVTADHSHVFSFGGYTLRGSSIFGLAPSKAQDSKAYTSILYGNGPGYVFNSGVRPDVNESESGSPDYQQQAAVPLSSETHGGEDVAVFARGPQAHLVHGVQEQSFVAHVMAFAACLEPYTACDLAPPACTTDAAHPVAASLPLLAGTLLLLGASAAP
bIAP inhibitor = blocks bovine intestinal alkaline phosphatase activity. purified bovine IAP, CDP-star luminescence, 30 min. inhibition, % at 20 µM. 190,000 tested, under 10 active;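 active = over 50% inhibition of intestinal alkaline phosphatase at 20 µM in the single-dose screen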
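test system = bovine IAP enzyme | medium = DEA buffer 100 mM, pH 9.8, with MgCl2 1.0 mM, ZnCl2 0.02 mM | detection = luminescence | dosing = single compound dose of 20 µM, 2% DMSO final | incubation = 30 min reaction at room temperature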
mIAP act = mouse IAP activation | muIAP, CDP-Star luminescence, 30 min; hits give high values; 1 = vehicle-only enzyme signal, 0 = enzyme-free wells | 330,000 tested, 0.24% active | activation factor at 10 µM;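 active = activation factor of at least 2 at 20 µM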
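Assay system: mouse IAP enzyme; Reagent: CDP-Star chemiluminescent phosphatase substrate; Compound: DMSO-dissolved test compounds; Incubation: 30 min, room temperature; Technique: luminescence from enzymatic CDP-Star hydrolysis; Controls: DMSO-only wells and no-enzyme negative control.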
hIAP act = increases human intestinal alkaline phosphatase activity; activation factor at 10 µM; purified human IAP, CDP-Star luminescence, 30 min; hits give high values; 1 = vehicle-only enzyme, 0 = enzyme-free background; AID 2524; 330,000 tested, 0.16% active; P09923;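 active = activation factor of the enzyme at least 2-fold when tested at 20 µM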
mIAP inh conf = mouse IAP inhibition confirmation; shares compounds with mIAP block; purified mouse IAP, CDP-Star luminescence, 30 min; inhibition, % at 10 µM; 11,000 tested, 4.7% active; AID 434971;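 active = inhibition of at least 40% at 10 µM in either of the two replicates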
Hits are given with their value; 0 = inactive; - = no result given. The list is not random: actives were taken first. Their share in the collection is about 0.79%.

SMILES | bIAP activator | mIAP block | hIAP inh | bIAP inhibitor | mIAP act | hIAP act | mIAP inh conf
Cc1nonc1C(=O)N/N=C/c1ccc([N+](=O)[O-])o1 | 0 | 47 | 0 | 0 | 0 | 0 | 60
CSc1cccc(NC(=O)Nc2ccc(Cl)cc2)c1 | 0 | 0 | 0 | 0 | 2.48 | 0 | 0
CCCCCCNC(=O)N[C@@H](C(=O)NCCC[C@H]1CN2C(=NC[C@@H]2Cc2ccccc2)N1CCc1cccc(OC)c1)C(C)C | - | 0 | 0 | - | 3.31 | 0 | 0
CC(C)N(CCCNC(=O)Cn1c(=O)c2cccn2c2ccc(F)cc21)Cc1ccccc1 | - | 0 | 0 | - | 0 | 0 | -
O=C(O)CCC(=O)Nc1ccc(-c2csc(Nc3cccc4ccccc34)n2)cc1 | - | 0 | 0 | - | 0 | 0 | -
Cn1cnnc1SCC(=O)Nc1ncc([N+](=O)[O-])s1 | - | 41 | 0 | - | 0 | 0 | 51
O=C1/C(=C\c2ccco2)SC(=S)N1c1ccccc1 | 0 | 64 | 0 | 0 | 0 | 0 | 57
CCCn1ncc(CN2CCC(C(=O)Nc3cccc(-c4cccc(F)c4)c3)CC2)c1C | - | 0 | 0 | - | 5.26 | 0 | 0
O=C(CN(C(=O)c1ccc2c(c1)OCCO2)c1ccccc1)NCC1CCCO1 (configuration not stated) | 0 | 0 | 0 | 0 | 0 | 0 | -
C[C@]12C=CC(=O)C=C1CC[C@@H]1C2C(O)C[C@@]2(C)C1CC[C@]2(O)C(=O)COC(=O)CCC(=O)NC(CC(=O)O)C(=O)O (some centres not stated) | - | 0 | 0 | - | 0 | 0 | -
N#Cc1cc2c(nc1SCc1ccccc1)CCCCC2 | 0 | 0 | 0 | 0 | 0 | 0 | -
Cc1cc(-c2csc(N)n2)c(C)n1Cc1ccco1 | 0 | 51 | 0 | 0 | 0 | 0 | 43
CCOc1ccc(N2CSC3=C(C#N)C(c4ccco4)CC(=O)N3C2)cc1 (configuration not stated) | 0 | 74 | 0 | 0 | 0 | 0 | 81
COCc1ccc(CN2CCC(C(=O)Nc3cccc(-c4cccc(Cl)c4)c3)CC2)o1 | - | 0 | 0 | - | 2.75 | 0 | 0
O=C(NCc1ccc2c(c1)CCO2)Nc1cccc(C(F)(F)F)c1 | - | 0 | 0 | - | 3.8 | 0 | 0
Cc1ccc(NS(=O)(=O)c2cc([N+](=O)[O-])ccc2N/N=C/c2sc(N3CCOCC3)nc2-c2ccccc2)c(C)c1 | - | 0 | 0 | - | 0 | 0 | -
O=C(Nc1ccc(F)c(Cl)c1)Nc1csc2ccccc12 | - | 0 | 0 | - | 4.87 | 0 | 0
Cc1ccc(NC(=O)c2nc[nH]c2C(=O)NCCCNC(=O)c2[nH]cnc2C(=O)Nc2ccc(C)cc2)cc1 | - | 0 | 0 | - | 0 | 0 | -
C#CCOCCOCCOCCNc1nc(N2CCN(C(=O)CCCCCCCCCCNC(=O)[C@H](CCCCN)n3cc(CCO)nn3)CC2)nc(N2CCN(C(=O)CCCCCCCCCCNC(=O)[C@H](CCCN=C(N)N)n3cc(C[C@@H](C)CC)nn3)CC2)n1 | - | 0 | 0 | - | 2.6 | 0 | 0
CC1COC(c2cccn2Cc2ccccc2Cl)=N1 (configuration not stated) | 0 | 0 | 0 | 0 | 0 | 0 | -
O=C1CC(=O)N(Cc2ccco2)C(=S)N1 | 0 | 70.3 | 0 | 0 | 0 | 0 | 74.9
Cc1c(Br)c([N+](=O)[O-])nn1CC(=O)NCCc1c[nH]c2ccccc12 | 0 | 0 | 0 | 0 | 0 | 0 | -
O=C(CCNS(=O)(=O)c1ccc(Cl)cc1)NCc1cccs1 | 0 | 0 | 0 | 0 | 0 | 0 | -
CCn1c(NCc2cc(Cl)ccc2O)nc2ccccc21 | - | 0 | 0 | - | 0 | 0 | -
CCOC(=O)NNc1ccc2nonc2c1[N+](=O)[O-] | - | 43.4 | 0 | - | 0 | 0 | 43.6
SMILES | bIAP activator | mIAP block | hIAP inh | bIAP inhibitor | mIAP act | hIAP act | mIAP inh conf
C=C(C)c1cccc(C(C)(C)NC(=O)Nc2ccc(OC)cc2)c1 | 0 | 0 | 0 | 0 | 0 | 0 | -
Cc1ccc(NC(=O)CCC(=O)c2ccc(F)cc2)cc1Cl | 0 | 0 | 0 | 0 | 0 | 0 | -
Cc1nn(C)c(C(=O)NC(=S)Nc2ccccc2Br)c1Cl | - | 0 | 0 | - | 0 | 0 | -
O=C(N/N=C/c1ccc([N+](=O)[O-])o1)c1sc2ccccc2c1Cl | - | 42 | 0 | - | 0 | 0 | 54
O=Cc1cccc(OC(=O)/C=C/c2ccco2)c1 | - | 48.6 | 0 | - | 0 | 0 | 57.4
O=C(N/C=C/c1ccccc1)Nc1ccc(Cl)cc1 | 0 | 0 | 0 | 0 | 3.95 | 0 | 0
O=C(CNCc1ccc(F)cc1)Nc1cc(S(=O)(=O)N2CCOCC2)ccc1Cl | - | 0 | 0 | - | 0 | 0 | -
CC(=O)N1N=C(c2ccccc2)CC1c1cccs1 (configuration not stated) | - | 0 | 0 | - | 0 | 0 | -
COc1ccc(C)cc1N(C(=O)c1snc(C(N)=O)c1N)C(C(=O)NC1CCCC1)c1ccc(F)cc1 (configuration not stated) | - | 0 | 0 | - | 0 | 0 | -
CC(C)Oc1ccc(C(=O)Nc2c3c(nn2-c2ccccc2)CS(=O)(=O)C3)cc1 | - | 0 | 0 | - | 0 | 0 | -
C[C@H]1CN([C@@H](C)CO)C(=O)c2cc(NC(=O)C3CCCCC3)ccc2O[C@H]1CN(C)S(=O)(=O)c1ccccc1 | - | 0 | 0 | - | 0 | 0 | -
O=C(CN1CCN(c2ccccc2F)CC1)c1ccc(O)c(O)c1 | - | 45 | 0 | - | 0 | 0 | 51
CCN1CCN(CCCNC(=O)c2ccc(NC(=O)C3=C(C)OCCS3)cc2)CC1 | - | 0 | 0 | - | 0 | 0 | -
NS(=O)(=O)c1ccc(CNC(=O)/C=C/c2ccco2)cc1 | - | 46 | 0 | - | 0 | 0 | 50
CCn1c2ccccc2c2cc(/C=N/n3cn[nH]c3=S)ccc21 | 0 | 0 | 0 | 0 | 0 | 0 | -
O=C(COC(=O)Cc1ccc(Br)cc1)NC1CC1 | - | 0 | 0 | - | 0 | 0 | -
COc1cccc(/C=N/NC(=O)CNC(=O)COc2ccccc2)c1O | - | 0 | 0 | - | 0 | 0 | -
O=C(NCc1ccco1)c1cc2c(s1)CSC2 | 0 | 45.2 | 0 | 0 | 0 | 0 | 45.4
Cc1ccc(NS(=O)(=O)c2ccc3[nH]c(=O)oc3c2)c(C)c1 | - | 80 | 0 | - | 0 | 0 | 85
COc1ccc(O)c(N)c1 | 0 | 40.8 | 0 | 0 | 0 | 0 | 48.0
Cc1ccc(S(=O)(=O)N2CCC(C(=O)Nc3ccc(C(C)C)cc3)CC2)cc1 | - | 0 | 0 | - | 6.57 | 0 | 0
Cc1ccc(NC(=O)CCNS(=O)(=O)c2ccc3[nH]c(=O)oc3c2)cc1F | - | 42.4 | 0 | - | 0 | 0 | 50.9
CN(Cc1ccsc1)C(=O)Cn1cc(Br)ccc1=O | - | 0 | 0 | - | 0 | 0 | -
Cc1cccc(-c2n[nH]c(=S)n2/N=C/C=C/c2ccco2)c1 | - | 46.1 | 0 | - | 0 | 0 | 53.4
